According to PubChem BioAssay AID623976 (Vanderbilt High Throughput Screening Facility, 2012):

Target: G protein-activated inward rectifier potassium channel 4 (Homo sapiens) + G protein-activated inward rectifier potassium channel 1 (Homo sapiens) (UniProt P48544+P48549)
Assay: GIRK1/4 channel activators by electrophysiology, confirmation, HEK-293 hGIRK1/4, whole-cell patch clamp (AID 623976)
Settings: HEK-293 hGIRK1/4, whole-cell patch clamp Ba2+-sensitive current
How it was run: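 Test system: HEK-293 cells stably expressing human GIRK1/4 channels | Read-out basis: Capacitance-normalized Ba2+-sensitive steady-state current density, four-parameter logistic EC50 | Times: Recording 24-72 h post-plating | Medium: 20K extracellular bath solution, KCl-based pipette solution pH 7.4 | Technique: Whole-cell voltage clamp at -70 mV, 2 mM BaCl2-sensitive current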

Sequence of G protein-activated inward rectifier potassium channel 4 (Homo sapiens) + G protein-activated inward rectifier potassium channel 1 (Homo sapiens) (P48544 whole entry, looked up): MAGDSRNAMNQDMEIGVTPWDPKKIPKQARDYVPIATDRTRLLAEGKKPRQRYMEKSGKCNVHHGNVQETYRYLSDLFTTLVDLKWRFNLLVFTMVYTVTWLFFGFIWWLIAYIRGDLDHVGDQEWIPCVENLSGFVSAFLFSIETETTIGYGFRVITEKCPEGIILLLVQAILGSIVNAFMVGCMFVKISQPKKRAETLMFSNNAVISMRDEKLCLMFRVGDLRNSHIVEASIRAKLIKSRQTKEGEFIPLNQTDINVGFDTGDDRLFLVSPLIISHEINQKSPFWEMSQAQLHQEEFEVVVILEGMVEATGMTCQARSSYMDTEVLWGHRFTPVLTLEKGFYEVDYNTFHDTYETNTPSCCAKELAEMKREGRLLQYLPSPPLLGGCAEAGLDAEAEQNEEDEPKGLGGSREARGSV
Sequence of G protein-activated inward rectifier potassium channel 4 (Homo sapiens) + G protein-activated inward rectifier potassium channel 1 (Homo sapiens) (P48549 whole entry, looked up): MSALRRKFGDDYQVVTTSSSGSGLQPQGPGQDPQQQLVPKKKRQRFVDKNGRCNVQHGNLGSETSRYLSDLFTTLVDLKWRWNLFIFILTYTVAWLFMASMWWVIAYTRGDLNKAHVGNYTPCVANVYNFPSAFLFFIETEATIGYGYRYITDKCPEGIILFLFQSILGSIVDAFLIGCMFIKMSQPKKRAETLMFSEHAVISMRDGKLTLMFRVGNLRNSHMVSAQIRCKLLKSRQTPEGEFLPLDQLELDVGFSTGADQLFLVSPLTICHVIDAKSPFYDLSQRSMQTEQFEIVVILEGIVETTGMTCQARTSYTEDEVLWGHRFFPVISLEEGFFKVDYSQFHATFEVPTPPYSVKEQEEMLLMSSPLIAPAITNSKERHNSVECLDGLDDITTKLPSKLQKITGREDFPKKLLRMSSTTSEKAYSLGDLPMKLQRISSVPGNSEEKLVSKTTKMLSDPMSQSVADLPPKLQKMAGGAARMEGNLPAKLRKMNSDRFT

EC50: 1590 nM
SMILES: Cc1cc(NC(=O)Nc2ccc(F)c(F)c2)n(-c2ccccc2)n1
